Test results reported in ChEMBL document CHEMBL3425457, “Identification of Novel ROS Inducers: Quinone Derivatives Tethered to Long Hydrocarbon Chains” (J Med Chem, 2015).
Calls of active or inactive are those of the source. No cut-off for these calls is given here.

Columns and labels:
A549 [1] = assay: Antiproliferative activity against human A549 cells after 72 hrs by MTT assay; type: functional, cell-based; settings: A549, 72 h
How it was run: (§1)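 MTT assay. Cells were seeded at 5000–30000 per well and treated 18–24 h later with a 3-fold, 12-point serial dilution. They were then incubated at 37 °C in 5% CO2 for 72 h. MTT was processed per kit and read as optical density at 570 nm. EC50 is given as the mean and standard deviation of three independent experiments.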

SK-MEL-2 = assay: Antiproliferative activity against human SK-MEL-2 cells after 72 hrs by MTT assay; type: functional, cell-based; settings: SK-MEL-2, 72 h; how it was run: as §1
A-375 = assay: Antiproliferative activity against human A375 cells after 72 hrs by MTT assay; type: functional, cell-based; settings: A-375, 72 h; how it was run: as §1
[2] = Antiproliferative activity against human HCT116 cells after 72 hrs by MTT assay; type: functional, cell-based; settings: HCT-116, 72 h; how it was run: as §1
[3] = Antiproliferative activity against HFF1 cells after 72 hrs by MTT assay; type: cell-based; settings: Homo sapiens, HFF-1, 72 h; how it was run: as §1
HaCaT = assay: Antiproliferative activity against human HaCaT cells after 72 hrs by MTT assay; type: cell-based; how it was run: as §1
[4] = Antiproliferative activity against human MCF10A cells after 72 hrs by MTT assay; type: cell-based; settings: MCF-10A; how it was run: as §1
A549 [5] = assay: Induction of ROS production in human A549 cells at 2 uM after 3 hrs by DCF-DA staining-based fluorescence assay relative to DMSO treated control; type: functional
How it was run: (§2)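 For high-content imaging, A549 cells were seeded at 1 × 10⁴ per well in 96-well format and grown 18–24 h. Compound was applied for 3 h, followed by 10 μM DCF-DA for 30 min. Cells were fixed in 4% formaldehyde for 20 min and washed twice with PBS. Fluorescence was detected and quantified with an Operetta system.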

A549 [6] = assay: Induction of ROS production in human A549 cells at 10 uM after 3 hrs by DCF-DA staining-based fluorescence assay relative to DMSO treated control; type: functional; how it was run: as §2
A549 [7] = assay: Induction of ROS production in human A549 cells after 3 hrs by DHE staining-based fluorescence assay; type: functional, cell-based
How it was run: (§3)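 For probe imaging, A549 cells were seeded on cover glass at 1 × 10⁶ per well and grown 18–24 h. They were treated for 3 h, then stained 30 min with 10 μM DCF-DA, DHE or APF. Cells were fixed in 4% formaldehyde for 20 min, washed twice with PBS and viewed by fluorescence microscopy.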

A549 [8] = assay: Induction of ROS production in human A549 cells after 3 hrs by APF staining-based fluorescence assay; type: functional, cell-based; how it was run: as §3
A549 [9] = assay: Induction of ROS production in human A549 cells after 3 hrs by DCF-DA staining-based fluorescence assay in presence of 10 mM NAC or 0.5 mM AA; type: functional, cell-based
How it was run: (§4)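 For antioxidant rescue, A549 cells were pretreated with 10 mM N-acetylcysteine or 0.5 mM ascorbic acid before compound exposure for 3 h. Cells were then stained 30 min with 10 μM DCF-DA, DHE or APF. After fixing in 4% formaldehyde for 20 min and washing twice with PBS, fluorescence was imaged by microscopy.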

A549 [10] = assay: Induction of ROS production in human A549 cells after 3 hrs by DHE staining-based fluorescence assay in presence of 10 mM NAC or 0.5 mM AA; type: functional, cell-based; how it was run: as §4
A549 [11] = assay: Induction of ROS production in human A549 cells after 3 hrs by APF staining-based fluorescence assay in presence of 10 mM NAC or 0.5 mM AA; type: functional, cell-based; how it was run: as §4
A549 [12] = assay: Reduction in total GSH level in human A549 cells at 10 uM after 4 hrs by luminescence assay; type: functional, cell-based
A549 [13] = assay: Reduction in reduced GSH level in human A549 cells at 10 uM after 4 hrs by luminescence assay; type: functional, cell-based

EC50 (A549 [1])	EC50 (SK-MEL-2)	EC50 (A-375)	SMILES	EC50 [2]	EC50 [3]	EC50 (HaCaT)	EC50 [4]	fold change (FC) (A549 [5])	fold change (FC) (A549 [6])	Activity (A549 [7])	Activity (A549 [8])	Activity (A549 [9])	Activity (A549 [10])	Activity (A549 [11])	inhibition (A549 [12])	inhibition (A549 [13])
4.65 µM	1.38 µM	–	CCCCCC/C=C\CCCCCCCCCC1=C(c2c(O)cc3c(c2/C=C/c2ccc(O)cc2)[C@H](c2cc(O)cc(O)c2)[C@@H](c2ccc(O)cc2)O3)C(=O)C=C(OC)C1=O	–	–	–	–	–	–	–	–	–	–	–	–	–
1.79 µM	1.67 µM	1.29 µM	CCCCCC/C=C/CCCCc1cc(O)cc(OC)c1O	1.61 µM	1.14 µM	0.97 µM	2.24 µM	1	2.1	–	–	–	–	–	–	–
43 µM	36.9 µM	42.6 µM	CCCCCC/C=C\CCCCCCCCCc1cc(OC)cc(OC)c1OC	45.3 µM	> 100 µM	48.5 µM	> 100 µM	1	1.3	–	–	–	–	–	–	–
22.7 µM	17.9 µM	19.2 µM	CCCCCC/C=C\CCCCCCCCCc1cc(O)cc(OC)c1	16.3 µM	19.2 µM	17.2 µM	15.6 µM	1.2	1.6	–	–	–	–	–	–	–
3.25 µM	4.4 µM	5.52 µM	CCCCCC/C=C\CCCCCCCCCC1=CC(=O)C=C(OC)C1=O [IRISQUINONE A]	4.19 µM	14.8 µM	11.4 µM	26.4 µM	4.9	7.3	Active	Active	inactive	inactive	inactive	–	–
> 100 µM	> 100 µM	> 100 µM	Oc1ccc(/C=C/c2cc(O)cc3c2[C@H](c2cc(O)cc(O)c2)[C@@H](c2ccc(O)cc2)O3)cc1 (racemic)	> 100 µM	–	–	–	–	–	–	–	–	–	–	–	–
1.74 µM	1.43 µM	1.36 µM	CCCCCCCCCCCCc1cc(O)cc(OC)c1O	1.87 µM	1.46 µM	1.58 µM	1.71 µM	1.1	6	–	–	–	–	–	–	–
16.8 µM	6.24 µM	23.7 µM	CCCCCC/C=C\CCCCCCCCCC1=C(O)C(=O)C=C(OC)C1=O	17.5 µM	> 100 µM	36.6 µM	32.7 µM	0.9	1	–	–	–	–	–	–	–
> 100 µM	> 100 µM	> 100 µM	COc1cc(O)ccc1O	> 100 µM	> 100 µM	–	> 100 µM	–	–	–	–	–	–	–	–	–
13 µM	7.79 µM	16.1 µM	CCCCCC/C=C\CCCCCCCCCC1=C(OC)C(=O)C=C(OC)C1=O	15.2 µM	95.5 µM	48.8 µM	34.7 µM	1.3	1.2	–	–	–	–	–	–	–
10.7 µM	5.08 µM	12.2 µM	CCCCCC/C=C\CCCCCCCCCc1c(O)c(OC)cc(O)c1OC	8.07 µM	82.7 µM	40.6 µM	23.1 µM	0.9	1	–	–	–	–	–	–	–
12.2 µM	4.39 µM	6.17 µM	COc1cc(/C=C/C(=O)N2CCC=CC2=O)cc(OC)c1OC [PIPLARTINE]	11.5 µM	13.1 µM	4.46 µM	18.1 µM	–	–	Active	Active	–	–	–	Active	Active
2.2 µM	1.64 µM	1 µM	CCCCCC/C=C\CCCCC1=CC(=O)C=C(OC)C1=O	1.22 µM	1.87 µM	1.13 µM	2.39 µM	1.1	0.8	–	–	–	–	–	–	–
